Bioassay records as filed in PubChem.
Only some compounds are listed: those with a hit (about 3% of all), similar ones and a draw of the others.
SENP8 block-1 = blocks human SENP8 cleavage of Nedd8 substrate; recombinant SENP8, Nedd8 substrate fluorescence; inhibition, % at 20 µM; 360,000 compounds, 0.64% hits; AID 602440; in the data active means inhibition mostly above about 40%, no sharp cut-off; inactive means mostly below about 27%
Target sequence (Q96LD8 whole entry, looked up): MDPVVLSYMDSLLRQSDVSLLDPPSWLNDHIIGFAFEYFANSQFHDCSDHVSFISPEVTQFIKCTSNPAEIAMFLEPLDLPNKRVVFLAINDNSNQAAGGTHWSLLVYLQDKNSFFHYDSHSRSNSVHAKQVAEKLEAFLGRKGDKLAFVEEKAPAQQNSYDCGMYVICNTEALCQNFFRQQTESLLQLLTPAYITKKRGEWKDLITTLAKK
SENP8 block-2 = inhibitors of human SENP8 protease. Q96LD8. purified SENP8, Z-RLRGG-aminoluciferin cleavage, luminescence. inhibition, % at 10 µM. 330,000 compounds, 1.2% hits; in the data active means inhibition above about 50%
SENP7 inh = SENP7 protease inhibition | recombinant SENP7, Z-RLRGG-aminoluciferin luminescence, 40 min | inhibition, % at 5 µM | 330,000 compounds, 1.5% hits | AID 434973;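 active means inhibition above about 50% at the single test dose, limit read from the data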;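 further: plate controls were DMSO with enzyme for no effect and no enzyme buffer wells for full effect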
UBC13 inh = inhibitors of human UBC13 polyubiquitin chain formation; P61088; TR-FRET; inhibition, % at 20 µM; 330,000 compounds, 0.47% hits; AID 485273; in the data active means inhibition above about 45%, passing the limit was not always enough
Target sequence (P61088 whole entry, looked up): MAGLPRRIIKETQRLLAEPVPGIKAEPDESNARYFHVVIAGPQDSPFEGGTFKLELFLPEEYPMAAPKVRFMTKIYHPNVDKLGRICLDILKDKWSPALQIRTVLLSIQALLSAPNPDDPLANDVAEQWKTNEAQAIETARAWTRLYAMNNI
Apaf1 inhib = human Apaf-1 inhibition; 330,000 compounds, 0.71% hits; O14727; reconstituted apoptosome caspase-3 activity, DEVD-Rh110 fluorescence; inhibition, % at 20 µM; active means inhibition of at least 40% at 20 µM;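 further: plate controls were DMSO wells for no effect and DEVD-CHO caspase inhibitor wells for full effect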
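Material: reconstituted apoptosome with Apaf-1, cytochrome c, caspase-9, procaspase-3, dATP / Buffer or medium: pH 7.5 Hepes buffer with CHAPS, BSA, DTT / Also added: cytochrome c with DEVD-Rh110 / Schedule: compound with Apaf-1, dATP, procaspase-3 30 min, then 50 min reaction, room temperature / Technique: rhodamine 110 fluorescence at Ex 480/Em 540 nm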
SENP6 inh = SENP6 protease inhibition | Q9GZR1 | Recombinant SENP6 catalytic domain, aminoluciferin luminescence | inhibition, % at 10 µM | 330,000 compounds, 1.8% hits;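 active means inhibition above about 50% at the single tested dose, limit read from the data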;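 further: plate controls were DMSO wells with enzyme for no effect and DMSO wells lacking enzyme for full effect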
Casp3 UBC13 ctr = inhibits human caspase-3 in UBC13 counter-screen; 1,400 compounds, 4% hits; shares compounds with UBC13 inh; Recombinant caspase-3, Caspase-Glo 3/7 luminescence, 60 min; inhibition, % at 20 µM;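 active means mean inhibition across replicates above about 26%, limit read from the data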;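 further: plate controls were DMSO with caspase-3 for no effect and DMSO wells lacking enzyme for full effect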
Target sequence (P42574 whole entry, looked up): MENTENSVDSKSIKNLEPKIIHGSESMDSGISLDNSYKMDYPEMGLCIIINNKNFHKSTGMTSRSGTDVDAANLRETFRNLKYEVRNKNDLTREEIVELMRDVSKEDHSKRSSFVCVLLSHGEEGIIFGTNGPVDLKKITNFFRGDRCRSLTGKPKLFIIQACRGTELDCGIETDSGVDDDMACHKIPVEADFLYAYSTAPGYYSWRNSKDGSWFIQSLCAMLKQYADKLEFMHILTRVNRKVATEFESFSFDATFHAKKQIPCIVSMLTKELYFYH
UBC13 confirm = confirmation of human UBC13 polyubiquitin inhibitors | shares compounds with UBC13 inh | UBC13 polyubiquitination, TR-FRET, biochemical | inhibition, % at 10 µM | 1,400 compounds, 68% hits; in the data active means inhibition above about 45%
Apaf-1 inh conf = Apaf-1 inhibition, single-dose confirmed; shares compounds with Apaf1 inhib; reconstituted apoptosome, caspase-3 DEVD-Rh110 fluorescence; inhibition, % at 20 µM; 1,800 compounds, 25% hits; AID 504614;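 active means mean inhibition of at least 40% at 20 µM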;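 further: plate controls were DMSO wells for no effect and DEVD-CHO caspase inhibitor control wells for full effect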
Rh110 interf inh = Rh110 signal interference in Apaf-1 inhibitor counter-screen. Rh110 fluorescence interference, quenched caspase reaction. activation (fluorescence interference), % at 20 µM. shares compounds with Apaf1 inhib. 1,800 tested, under 10 active. AID 504615;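 active means signal rise of 40% or more at 20 µM, treated as a fluorescence artifact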
Apaf1 inh interf = shows fluorescence interference in the Apaf-1 inhibitor assay format; shares compounds with Apaf1 inhib; fluorescence interference counterscreen, Apaf-1 assay format; IC50, µM; 460 tested, under 10 active; AID 588538; call rule not given here
* hit, by the source's call.

What do the screens show for `C#CCOCCOCCOCCNc1nc(N2CCN(C(=O)CCCCCCCCCCNC(=O)Cn3cc(C[C@@H](C)O)nn3)CC2)nc(N2CCN(C(=O)CCCCCCCCCCNC(=O)[C@H](CCCN=C(N)N)n3cc(C[C@@H](C)CC)nn3)CC2)n1`?
SENP8 block-1: 9.3; SENP8 block-2: 4.6; SENP7 inh: -0.8; UBC13 inh: 123.8*; Apaf1 inhib: 62.0*; SENP6 inh: -18.9; Casp3 UBC13 ctr: 2.9; UBC13 confirm: 119.0*; Apaf-1 inh conf: 36.2; Rh110 interf inh: 5.9

How did C#CCOCCOCCOCCNc1nc(N2CCN(C(=O)CCCCCCCCCCNC(=O)[C@H](CO)n3cc(CCCSC)nn3)CC2)nc(N2CCN(C(=O)CCCCCCCCCCNC(=O)[C@H](CCCCN)n3cc(CCO)nn3)CC2)n1 do in these assays?
SENP8 block-1: 10.4; SENP8 block-2: -8.9; SENP7 inh: 3.4; UBC13 inh: 112.6*; Apaf1 inhib: 73.7*; SENP6 inh: -13.7; Casp3 UBC13 ctr: 0.8; UBC13 confirm: 123.5*; Apaf-1 inh conf: 41.5*; Rh110 interf inh: 10.1; Apaf1 inh interf: >100

What do the screens show for `COC(=O)C1=C(C)N(Cc2ccccc2)C(=NCc2cc(OC)c(OC)c(OC)c2)N[C@H]1c1cccc(F)c1`?
SENP8 block-1: -126.9; SENP8 block-2: 8.6; SENP7 inh: -3.4; UBC13 inh: 30.2; Apaf1 inhib: 11.5; SENP6 inh: -16.5

Results for C#CCOCCOCCOCCNc1nc(N2CCN(C(=O)CCCCCCCCCCNC(=O)[C@@H](CCC(=O)O)n3cc(CCCCCN)nn3)CC2)nc(N2CCN(C(=O)CCCCCCCCCCNC(=O)[C@H]([C@@H](C)CC)n3cc(CCCCCN)nn3)CC2)n1 ?
SENP8 block-1: 7.5; SENP8 block-2: -5.9; SENP7 inh: -2.9; UBC13 inh: 113.6*; Apaf1 inhib: 61.5*; SENP6 inh: -10.6; Casp3 UBC13 ctr: -1.8; UBC13 confirm: 104.1*; Apaf-1 inh conf: 36.5; Rh110 interf inh: 12.0

What do the screens show for `CN(C)CCCNC(=S)NCC(c1ccc(Cl)cc1Cl)c1c[nH]c2ccccc12` (centres undefined)?
SENP8 block-1: 8.5; SENP8 block-2: 1.6; SENP7 inh: -3.8; UBC13 inh: 60.1*; Apaf1 inhib: 41.2*; SENP6 inh: -15.9; Casp3 UBC13 ctr: 2.5; UBC13 confirm: 88.0*; Apaf-1 inh conf: 25.9; Rh110 interf inh: 12.5

What do the screens show for `C#CCOCCOCCOCCNc1nc(N2CCN(C(=O)CCCCCCCCCCNC(=O)[C@H]([C@@H](C)CC)n3cc(CCCCCN)nn3)CC2)nc(N2CCN(C(=O)CCCCCCCCCCNC(=O)[C@H](CO)n3cc(CCCCCN)nn3)CC2)n1`?
SENP8 block-1: 23.7; SENP8 block-2: -9.3; SENP7 inh: 4.1; UBC13 inh: 120.4*; Apaf1 inhib: 71.3*; SENP6 inh: -9.6; Casp3 UBC13 ctr: -0.5; UBC13 confirm: 123.7*; Apaf-1 inh conf: 48.1*; Rh110 interf inh: 9.0; Apaf1 inh interf: >100

Results for C#CCOCCOCCOCCNc1nc(N2CCN(C(=O)CCCCCCCCCCNC(=O)Cn3cc(C[C@@H](C)O)nn3)CC2)nc(N2CCN(C(=O)CCCCCCCCCCNC(=O)[C@@H](CCC(=O)O)n3cc(CCCCCN)nn3)CC2)n1 ?
SENP8 block-1: 20.1; SENP8 block-2: 5.7; SENP7 inh: 4.3; UBC13 inh: 66.3*; Apaf1 inhib: 51.9*; SENP6 inh: -4.6; Casp3 UBC13 ctr: -5.1; UBC13 confirm: 50.9*; Apaf-1 inh conf: 13.0; Rh110 interf inh: 10.5

How did COc1ccc(-c2noc(CCC(=O)N3CCN(c4ccccc4C(F)(F)F)CC3)n2)cc1 do in these assays?
SENP8 block-1: 9.7; SENP7 inh: 6.9; Apaf1 inhib: 22.6

What do the screens show for `CCOc1ccc(NS(=O)(=O)c2cc(C(=O)NCCCN3CCOCC3)ccc2C)cc1`?
SENP8 block-1: 6.6; SENP8 block-2: -9.7; SENP7 inh: -8.7; UBC13 inh: 73.6*; Apaf1 inhib: 65.5*; SENP6 inh: -17.1; Casp3 UBC13 ctr: -2.2; UBC13 confirm: 94.1*; Apaf-1 inh conf: 34.2; Rh110 interf inh: 6.7

What do the screens show for `C#CCOCCOCCOCCNc1nc(N2CCN(C(=O)CCCCCCCCCCNC(=O)Cn3cc(CCCCCN)nn3)CC2)nc(N2CCN(C(=O)CCCCCCCCCCNC(=O)Cn3cc(CCCCCN)nn3)CC2)n1`?
SENP8 block-1: 21.0; SENP8 block-2: 3.9; SENP7 inh: -3.9; UBC13 inh: 117.6*; Apaf1 inhib: 65.0*; SENP6 inh: -3.4; Casp3 UBC13 ctr: -0.6; UBC13 confirm: 120.6*; Apaf-1 inh conf: 50.6*; Rh110 interf inh: 7.0; Apaf1 inh interf: >100

What do the screens show for `CC(OC(=O)c1ccc(OCC2CCCO2)cc1)C(=O)N(C)Cc1ccccc1` (centres undefined)?
SENP8 block-1: 9.8; SENP8 block-2: -7.8; SENP7 inh: -5.3; UBC13 inh: -2.5; Apaf1 inhib: -6.7; SENP6 inh: -12.0

Results for O=C(CN1C(=O)/C(=C\c2cccc(Cl)c2)Oc2ccccc21)N1CCN(c2ccccn2)CC1 ?
SENP8 block-2: -2.0; SENP7 inh: 3.3; UBC13 inh: 13.3; Apaf1 inhib: 6.5; SENP6 inh: -5.0

How did C#CCOCCOCCOCCNc1nc(N2CCN(C(=O)CCCCCCCCCCNC(=O)[C@H]([C@@H](C)CC)n3cc(CCCCN=C(N)N)nn3)CC2)nc(N2CCN(C(=O)CCCCCCCCCCNC(=O)[C@H](CCCCN)n3cc(C)nn3)CC2)n1 do in these assays?
SENP8 block-2: -34.1; SENP7 inh: -8.6; UBC13 inh: 124.1*; Apaf1 inhib: 73.2*; SENP6 inh: -58.0; Casp3 UBC13 ctr: -3.5; UBC13 confirm: 126.8*; Apaf-1 inh conf: 63.4*; Rh110 interf inh: 13.1; Apaf1 inh interf: >100

What do the screens show for `Cc1c(CCC(=O)O)c(=O)oc2c(C)c(OCc3cc4c(cc3Cl)OCO4)ccc12`?
SENP8 block-1: -193.1; SENP8 block-2: -5.8; SENP7 inh: 4.2; UBC13 inh: 0.8; Apaf1 inhib: 6.2; SENP6 inh: -14.7
